For one assay, the system named is Visna-maedi virus. As to the kind of experiment: Antiviral activity against Visna virus in SCP cells. The class given is functional, organism-based.
In another assay the test system is Human adenovirus 2. As to the kind of experiment: Antiviral activity against adeno 2 virus in HeLa cells. The class given is functional, organism-based.
For a further assay, the system named is Human alphaherpesvirus 2. In words: Antiviral activity against herpes 2 virus in Vero cells. Type of assay: functional, organism-based. To be noted: herpes simplex virus type2.
For another assay, the system named is Semliki Forest virus. In words: Antiviral activity against semliki forest virus in Vero cells. The class given is functional, organism-based.
The subject of assay [1] is HeLa. As to the kind of experiment: Antiviral activity against rhino 1-A virus in HeLa cells; IA= Inactive. The class given is functional, cell-based. To be noted: Homo sapiens.
The test system of a further assay is Lymphoblastoid cell. In words: Ability to inhibit de novo purine nucleotide biosynthesis at a concentration of 100 uM. The class given is functional. The note with it: Homo sapiens. In outline: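 De novo purine nucleotide synthesis was measured as [14C]formate incorporation in cultured human lymphoblast cells, with compound at 100 μM. Results are given as percent inhibition.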

Assay [2] deals with Vero. In words: Antiviral activity against Para Flu 3 virus in Vero cells; IA= Inactive. Type of assay: functional, cell-based. To be noted: Chlorocebus sabaeus.
Assay [3] is described as follows: Cytotoxicity against human B-lymphoblastic cell line WI-L2. Type of assay: functional. To be noted: WIL2, read-out: ID50 (the source's name).
A further assay has as its system L1210. In words: Cytotoxicity against murine leukemic cell line L1210. Type of assay: functional. The note with it: Mus musculus, read-out: ID50 (the source's name).
Assay [4] relates to Vero. As to the kind of experiment: Antiviral activity against semliki forest virus in Vero cells. The class given is functional, cell-based. To be noted: Chlorocebus sabaeus.
Assay [5] deals with HeLa. As to the kind of experiment: Antiviral activity against rhino 1-A virus in HeLa cells. The class given is functional, Homo sapiens.

The source made the active and inactive calls. The calls are words filed in the database; no cut-off is given here.

For `O=C1CC=Nc2c1cnn2[C@H]1C[C@H](O)[C@@H](CO)O1`, the outcome in the assay with Visna-maedi virus, in the assay on Human adenovirus 2, in the assay with Human alphaherpesvirus 2 and in the assay with Semliki Forest virus was inactive.
For `OC[C@H]1OC(n2ncc3cccnc32)[C@H](O)[C@@H]1O` (stereo partly specified), the result with Visna-maedi virus, with Human adenovirus 2, in the assay on Human alphaherpesvirus 2 and with Semliki Forest virus was inactive.
Regarding `COc1ccnc2c1cnn2C1O[C@H](CO)[C@@H](O)[C@H]1O` (stereo partly specified), the outcome in the assay with Visna-maedi virus, in the assay on Human adenovirus 2, with Human alphaherpesvirus 2 and with Semliki Forest virus was inactive.
On to `OC[C@H]1O[C@@H](n2ncc3c(Cl)ccnc32)C[C@@H]1O`, for which the outcome in the assay on Visna-maedi virus, with Human adenovirus 2, in the assay with Human alphaherpesvirus 2 and in the assay on Semliki Forest virus was inactive.
Turning to `OC[C@H]1OC(n2ncc3c(Cl)ccnc32)[C@@H](O)[C@@H]1O` (stereo partly specified), the result in the assay on Visna-maedi virus, in the assay with Human adenovirus 2, in the assay on Human alphaherpesvirus 2 and in the assay with Semliki Forest virus was inactive.
A word on the inhibition: it is the relative decrease from the control value, in per cent. A low value points to a weak effect. With `[N-]=[N+]=Nc1ccnc2c1cnn2C1O[C@H](CO)[C@@H](O)[C@H]1O` (stereo partly specified), the result in the assay on Visna-maedi virus, in the assay with HeLa [1], with Human adenovirus 2, in the assay with Human alphaherpesvirus 2, in the assay on Semliki Forest virus and in the assay on Vero [2] was inactive. In the assay with Lymphoblastoid cell, the inhibition at 100 µM stood at 46%.
On to `OC[C@H]1OC(n2ncc3cccnc32)[C@@H](O)[C@@H]1O` (stereo partly specified), for which the outcome in the assay on Visna-maedi virus, in the assay on Human adenovirus 2, with Human alphaherpesvirus 2 and with Semliki Forest virus was inactive.
Take `OC[C@H]1O[C@@H](n2ncc3cccnc32)C[C@@H]1O`: the result in the assay on Visna-maedi virus, in the assay with Human adenovirus 2, in the assay on Human alphaherpesvirus 2 and in the assay with Semliki Forest virus was inactive.
Regarding `Nc1ccnc2c1cnn2C1O[C@H](CO)[C@@H](O)[C@@H]1O` (stereo partly specified), the outcome in the assay on Visna-maedi virus, in the assay with HeLa [1], in the assay with Human adenovirus 2, in the assay with Human alphaherpesvirus 2, with Semliki Forest virus and in the assay with Vero [2] was inactive.
`OC[C@H]1OC(n2ncc3c(Cl)ccnc32)[C@H](O)[C@@H]1O` (stereo partly specified): the outcome in the assay on Visna-maedi virus, with HeLa [1], with Human adenovirus 2, in the assay with Human alphaherpesvirus 2, in the assay on Semliki Forest virus and in the assay on Vero [2] was inactive. The IC50 in assay [3] was found to be 18 µM; in the assay with L1210, 20 µM. Also, testing at 100 µM in the assay on Lymphoblastoid cell gave an inhibition of 94%.
For `Nc1ccnc2c1cnn2C1O[C@H](CO)[C@@H](O)[C@H]1O` (stereo partly specified), the outcome in the assay with Visna-maedi virus, with HeLa [1], with Human adenovirus 2, in the assay with Human alphaherpesvirus 2, in the assay with Vero [4] and in the assay with Vero [2] was inactive. Further, the inhibition at 100 µM in the assay with Lymphoblastoid cell was 36%.
As to `OC[C@H]1OC(n2ncc3c(OCc4ccccc4)ccnc32)[C@H](O)[C@@H]1O` (stereo partly specified), the outcome in the assay on Visna-maedi virus, in the assay with Human adenovirus 2, in the assay on Human alphaherpesvirus 2 and in the assay on Semliki Forest virus was inactive.
For `COc1ccnc2c1cnn2[C@H]1C[C@H](O)[C@@H](CO)O1`, the outcome with Visna-maedi virus, with Human adenovirus 2, in the assay on Human alphaherpesvirus 2 and with Semliki Forest virus was inactive.
As to `OC[C@H]1OC(n2ncc3c(O)ccnc32)[C@@H](O)[C@@H]1O` (stereo partly specified), the result with Visna-maedi virus, with Human adenovirus 2, with Human alphaherpesvirus 2 and with Semliki Forest virus was inactive.
As for `COc1ccnc2c1cnn2C1O[C@H](CO)[C@@H](O)[C@@H]1O` (stereo partly specified), the outcome with Visna-maedi virus, with Human adenovirus 2, in the assay on Human alphaherpesvirus 2 and with Semliki Forest virus was inactive.
`O=C1CC=Nc2c1cnn2C1O[C@H](CO)[C@@H](O)[C@H]1O` (stereo partly specified): the IC50 in assay [3] is 20 µM; in the assay on L1210, more than 100 µM. Besides, the inhibition at 100 µM in the assay on Lymphoblastoid cell was found to be 80%. For the same molecule, the Virus rating with HeLa [5] is given as 0.6.
On to `Nc1ccnc2c1cnn2[C@H]1C[C@H](O)[C@@H](CO)O1`, for which the outcome with Visna-maedi virus, in the assay with Human adenovirus 2, with Human alphaherpesvirus 2 and in the assay with Semliki Forest virus was inactive.
